How the values were obtained:
Format in all cases: functional
Tetranychus urticae [1] = test: Acaricidal activity against adult Tetranychus urticae (two-spotted spider mite) in leaves of cowpea plant assessed as number of unhatched eggs at 10 ug/mL at 25 degC measured after 10 days (reference value: 0%)
Tetranychus urticae [2] = test: Acaricidal activity against adult Tetranychus urticae (two-spotted spider mite) in leaves of cowpea plant assessed as mortality at 10 ug/mL at 25 degC measured after 3 days (reference value: 0%); settings: 72 h
Caenorhabditis elegans [3] = test: Nematocidal activity against Caenorhabditis elegans assessed as immobilized rate at 30 ug/mL at 25 degC for 15 hr (reference value: 5.3 to 6.8%)
Caenorhabditis elegans [4] = test: Nematocidal activity against Caenorhabditis elegans assessed as immobilized rate at 100 ug/mL at 25 degC for 15 hr (reference value: 5.3 to 6.8%)
How it was run: (§1)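 Compounds were prepared as 0.1% MeOH solutions and diluted 10-fold in water to give 100 μg/mL test solutions. Immobilized and total C. elegans were counted under a stereomicroscope. Result is % immobilized of all nematodes tested.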

Tetranychus urticae [5] = test: Acaricidal activity against adult Tetranychus urticae (two-spotted spider mite) in leaves of cowpea plant assessed as number of unhatched eggs at 100 ug/mL at 25 degC measured after 10 days (reference value: 0%)
Tetranychus urticae [6] = test: Acaricidal activity against adult Tetranychus urticae (two-spotted spider mite) in leaves of cowpea plant assessed as number of unhatched eggs at 30 ug/mL at 25 degC measured after 10 days (reference value: 0%)
Tetranychus urticae [7] = test: Acaricidal activity against adult Tetranychus urticae (two-spotted spider mite) in leaves of cowpea plant assessed as mortality at 100 ug/mL at 25 degC measured after 3 days (reference value: 0%); settings: 72 h
Tetranychus urticae [8] = test: Acaricidal activity against adult Tetranychus urticae (two-spotted spider mite) in leaves of cowpea plant assessed as mortality at 50 ug/mL at 25 degC measured after 3 days (reference value: 0%); settings: 72 h
Tetranychus urticae [9] = test: Acaricidal activity against adult Tetranychus urticae (two-spotted spider mite) in leaves of cowpea plant assessed as mortality at 2 ug/mL at 25 degC measured after 3 days (reference value: 0%); settings: 72 h
Tetranychus urticae [10] = test: Acaricidal activity against adult Tetranychus urticae (two-spotted spider mite) in leaves of cowpea plant assessed as mortality at 30 ug/mL at 25 degC measured after 3 days (reference value: 0%); settings: 72 h
Caenorhabditis elegans [11] = test: Nematocidal activity against Caenorhabditis elegans assessed as immobilized rate at 2 ug/mL at 25 degC for 15 hr (reference value: 5.3 to 6.8%)
Caenorhabditis elegans [12] = test: Nematocidal activity against Caenorhabditis elegans assessed as immobilized rate at 50 ug/mL at 25 degC for 15 hr (reference value: 5.3 to 6.8%); how it was run: as §1
Tetranychus urticae [13] = test: Acaricidal activity against adult Tetranychus urticae (two-spotted spider mite) in leaves of cowpea plant assessed as number of unhatched eggs at 2 ug/mL at 25 degC measured after 10 days (reference value: 0%)
Caenorhabditis elegans [14] = test: Nematocidal activity against Caenorhabditis elegans assessed as immobilized rate at 10 ug/mL at 25 degC for 15 hr (reference value: 5.3 to 6.8%); how it was run: as §1
Tetranychus urticae [15] = test: Acaricidal activity against adult Tetranychus urticae (two-spotted spider mite) in leaves of cowpea plant assessed as number of unhatched eggs at 50 ug/mL at 25 degC measured after 10 days (reference value: 0%)

Row | Compound | Activity (Tetranychus urticae [1]) [%] | mortality at 10 µg/mL (Tetranychus urticae [2]) [%] | Activity (Caenorhabditis elegans [3]) [%] | Activity (Caenorhabditis elegans [4]) [%] | Activity (Tetranychus urticae [5]) [%] | Activity (Tetranychus urticae [6]) [%] | mortality at 100 µg/mL (Tetranychus urticae [7]) [%] | mortality at 50 µg/mL (Tetranychus urticae [8]) [%] | mortality at 2 µg/mL (Tetranychus urticae [9]) [%] | mortality at 30 µg/mL (Tetranychus urticae [10]) [%] | Activity (Caenorhabditis elegans [11]) [%] | Activity (Caenorhabditis elegans [12]) [%] | Activity (Tetranychus urticae [13]) [%] | Activity (Caenorhabditis elegans [14]) [%] | Activity (Tetranychus urticae [15]) [%]
1 | C/C1=C\C[C@@H]2C[C@@H](C[C@]3(C=C[C@H](C)[C@@H](C4CCCCC4)O3)O2)OC(=O)c2cc(C)c(O)cc2/C=C/C=C/[C@H](C)[C@@H]1O | 12.1 | 77.1 | 81.4 | 100 | 56.7 | 19.8 | 100 | 100 | 45.2 | 92.5 | 13.5 | 100 | 0 | 49.2 | 37.6
2 | CO[C@H]1C[C@H](O[C@H]2[C@H](C)O[C@@H](O[C@@H]3/C(C)=C/C[C@@H]4C[C@@H](C[C@]5(C=C[C@H](C)[C@@H](C6CCCCC6)O5)O4)OC(=O)[C@@H]4C=C(C)[C@@H](O)[C@H]5OC/C(=C\C=C\[C@@H]3C)[C@]54O)C[C@@H]2OC)O[C@@H](C)[C@@H]1O [DORAMECTIN] | 0 | 62.9 | 100 | 100 | 47.4 | 8.9 | 100 | 100 | 26.8 | 86.5 | 45.3 | 100 | 0 | 86.5 | 21.5
3 | C/C1=C\C[C@@H]2C[C@@H](C[C@]3(C[C@@H](O)[C@H](C)[C@@H](C4CCCCC4)O3)O2)OC(=O)c2cc(C)c(O)cc2/C=C/C=C/[C@H](C)[C@@H]1O | 13.9 | 75.6 | 100 | 100 | 59.8 | 23.5 | 100 | 100 | 43.9 | 96.4 | 43.7 | 100 | 0 | 92.7 | 43.7
